Reference: ChEMBL document CHEMBL3739254, “Synthesis of apoptotic chalcone analogues in HepG2 human hepatocellular carcinoma cells” (Bioorg Med Chem Lett, 2015)
The source made the active and inactive calls. No cut-off for these calls is given here.

Experiments:
HepG2 [1] = assay: Cytotoxicity against human HepG2 cells assessed as cell viability at 5 to 100 uM after 24 hrs by MTT assay relative to control; assay type: functional, cell-based
Outline: (§1)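 HepG2 cells kept in DMEM with 10% FBS and penicillin/streptomycin at 37 °C under 5% CO2. Cells were exposed for 24 h to chalcone analogues at various concentrations, up to 100 µM, and viability was then read by MTT assay.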

HepG2 [2] = assay: Cytotoxicity against human HepG2 cells assessed as cell viability at 50 uM after 24 hrs by MTT assay; assay type: functional; conditions: HepG2, 24 h, read-out: GI; outline: as §1
HepG2 [3] = assay: Cytotoxicity against human HepG2 cells assessed as cell viability at 100 uM after 24 hrs by MTT assay; assay type: functional; conditions: HepG2, 24 h, read-out: GI; outline: as §1
HepG2 [4] = assay: Cytotoxicity against human HepG2 cells assessed as cell viability at 5 to 100 uM after 24 hrs by MTT assay; assay type: functional; outline: as §1
HepG2 [5] = assay: Cytotoxicity against human HepG2 cells assessed as cell viability after 24 hrs by MTT assay; assay type: functional, cell-based; conditions: HepG2, 24 h; outline: as §1
LLC-PK1 = assay: Cytotoxicity against porcine LLC-PK1 cells assessed as cell viability after 24 hrs by MTT assay; assay type: cell-based; conditions: Sus scrofa, LLC-PK1, 24 h
HepG2 [6] = assay: Induction of apoptosis in human HepG2 cells assessed as early apoptotic cells at 25 uM by annexin V-FITC/propidium iodide staining-based flow cytometric analysis (reference value: 1.9 +/- 0.5%); assay type: functional
HepG2 [7] = assay: Induction of apoptosis in human HepG2 cells assessed as early apoptotic cells at 50 uM by annexin V-FITC/propidium iodide staining-based flow cytometric analysis (reference value: 1.9 +/- 0.5%); assay type: functional
HepG2 [8] = assay: Induction of apoptosis in human HepG2 cells assessed as cell shrinking at 25 to 50 uM by phase contrast microscopic analysis; assay type: functional, cell-based
HepG2 [9] = assay: Induction of apoptosis in human HepG2 cells assessed as progressive condensation at 25 to 50 uM by phase contrast microscopic analysis; assay type: functional, cell-based
HepG2 [10] = assay: Induction of apoptosis in human HepG2 cells assessed as karyorrhexis at 25 to 50 uM by phase contrast microscopic analysis; assay type: functional, cell-based
HepG2 [11] = assay: Induction of apoptosis in human HepG2 cells assessed as cleavage of caspase-8 at 25 to 50 uM after 24 hrs by Western blot analysis; assay type: functional, cell-based
Outline: (§2)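 HepG2 cells were grown in 60 mm dishes and treated at 25 and 50 µM for 24 h. Whole-cell extracts were made in RIPA buffer with 1× protease inhibitor cocktail and 1 mM PMSF. Lysates (20 µg) were run on SDS–PAGE and transferred to PVDF. Blots were probed with epitope-specific antibodies against GAPDH and the target proteins and detected by ECL.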

HepG2 [12] = assay: Induction of apoptosis in human HepG2 cells assessed as cleavage of caspase-3 at 25 to 50 uM after 24 hrs by Western blot analysis; assay type: functional, cell-based; outline: as §2
HepG2 [13] = assay: Induction of apoptosis in human HepG2 cells assessed as cleavage of PARP at 25 to 50 uM after 24 hrs by Western blot analysis; assay type: functional, cell-based; outline: as §2
HepG2 [14] = assay: Induction of apoptosis in human HepG2 cells assessed as cleavage of caspase-9 at 25 to 50 uM after 24 hrs by Western blot analysis; assay type: functional, cell-based; outline: as §2
HepG2 [15] = assay: Induction of apoptosis in human HepG2 cells assessed as increase in Bax/Bcl2 ratio at 25 to 50 uM after 24 hrs by Western blot analysis; assay type: functional, cell-based; outline: as §2

In the case of O=C(/C=C/c1ccc2ccccc2c1)c1ccc(Br)cc1, the “growth inhibition (GI)” value (HepG2 [1]) is reported as “inactive”.
In the case of COc1ccc(C(=O)/C=C/c2ccc(-c3ccccc3)cc2)cc1OC, the “growth inhibition (GI)” value (HepG2 [1]) is reported as “inactive”.
In the case of CCn1c2ccccc2c2cc(/C=C/C(=O)c3ccc(Cl)cc3)ccc21, the “growth inhibition (GI)” value (HepG2 [1]) is reported as “inactive”.
For COc1cccc(C(=O)/C=C/c2cc(OC)c(Br)c(OC)c2)c1, the inhibition of growth at 50 µM (HepG2 [2]) was no more than 91%, the inhibition of growth at 100 µM (HepG2 [3]) was 98% and the “growth inhibition (GI)” value (HepG2 [4]) was greater than 50%. It also gave an IC50 (HepG2 [5]) of 26 µM, an IC50 (LLC-PK1) of 83 µM and an Activity (HepG2 [6]) of 8.5%. The Activity (HepG2 [7]) was 31.2%, the Activity (HepG2 [8]) was “Active” and the Activity (HepG2 [9]) was “Active”. For the same compound, the Activity (HepG2 [10]) was “Active”, the Activity (HepG2 [11]) was “Active” and the Activity (HepG2 [12]) was “Active”. The Activity (HepG2 [13]) was “Active”, the Activity (HepG2 [14]) was “inactive” and the Activity (HepG2 [15]) was “Active”.
For O=C(/C=C/c1ccc(-c2ccccc2)cc1)c1ccc(Cl)cc1, the “growth inhibition (GI)” value (HepG2 [1]) was “inactive”.
With CCn1c2ccccc2c2cc(/C=C/C(=O)c3ccc(OC)c(OC)c3)ccc21 the “growth inhibition (GI)” value (HepG2 [1]) was “inactive”.
In the case of O=C(/C=C/c1ccc2ccccc2c1)c1ccc(Cl)cc1, the “growth inhibition (GI)” value (HepG2 [1]) is reported as “inactive”.
For COc1cc(/C=C/C(=O)c2ccc(Br)cc2)cc(OC)c1Br, the “growth inhibition (GI)” value (HepG2 [4]) was greater than 50%.
